# From ChEMBL document CHEMBL1649124, “Genetic variability among ampC genes from acinetobacter genomic species 3” (Antimicrob Agents Chemother, 2009)
# Residues, ends and D or L forms follow the SMILES beside them. *: point of attachment. βNA = c1ccc2cc(N*)ccc2c1
# What was measured:
# Assay type in all cases: functional
# [1] = test system: Escherichia coli; assay: Antibacterial activity against Escherichia coli DH5alpha carrying ampC gene of Acinetobacter genomosp. 3 isolate 69 by Etest method
# Summary of the method: (§1)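 E. coli DH5α expressing the AG3 isolate ampC gene, PCR-amplified (high-fidelity system, 28 cycles) and cloned into BamHI/HindIII sites of pBGS18 (kanamycin marker) under the CTX-M-14 β-lactamase promoter. Grown at 37°C in LB, with kanamycin 50 µg/ml when needed. β-Lactam MICs determined by Etest per the manufacturer's instructions.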
# [2] = test system: Acinetobacter pittii; assay: Antibacterial activity against Acinetobacter genomosp. 3 isolate 109 by Etest method
# Summary of the method: (§2)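 MICs for AG3 clinical isolates were read by Etest following the manufacturer's instructions. Isolates were stored at –80°C in 10% Brucella glycerol broth before testing.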
# [3] = test system: Acinetobacter pittii; assay: Antibacterial activity against Acinetobacter genomosp. 3 isolate 20 by Etest method; summary of the method: as §2
# [4] = test system: Escherichia coli; assay: Antibacterial activity against Escherichia coli DH5alpha carrying ampC gene of Acinetobacter genomosp. 3 isolate 14 by Etest method; summary of the method: as §1
# [5] = test system: Acinetobacter pittii; assay: Antibacterial activity against Acinetobacter genomosp. 3 isolate 103 by Etest method; summary of the method: as §2
# [6] = test system: Escherichia coli; assay: Antibacterial activity against Escherichia coli DH5alpha carrying ampC gene of Acinetobacter genomosp. 3 isolate 109 by Etest method; summary of the method: as §1
# [7] = test system: Acinetobacter pittii; assay: Antibacterial activity against Acinetobacter genomosp. 3 isolate 60 by Etest method; summary of the method: as §2
# [8] = test system: Acinetobacter pittii; assay: Antibacterial activity against Acinetobacter genomosp. 3 isolate 65 by Etest method; summary of the method: as §2
# [9] = test system: Acinetobacter pittii; assay: Antibacterial activity against Acinetobacter genomosp. 3 isolate 90 by Etest method; summary of the method: as §2
# [10] = test system: Acinetobacter pittii; assay: Antibacterial activity against Acinetobacter genomosp. 3 isolate 67 by Etest method; summary of the method: as §2
# [11] = test system: Escherichia coli; assay: Antibacterial activity against Escherichia coli DH5alpha carrying ampC gene of Acinetobacter genomosp. 3 isolate 20 by Etest method; summary of the method: as §1
# [12] = test system: Acinetobacter pittii; assay: Antibacterial activity against Acinetobacter genomosp. 3 isolate 56 by Etest method; summary of the method: as §2
# [13] = test system: Escherichia coli; assay: Antibacterial activity against Escherichia coli DH5alpha carrying ampC gene of Acinetobacter genomosp. 3 isolate 103 by Etest method; summary of the method: as §1
# [14] = test system: Acinetobacter pittii; assay: Antibacterial activity against Acinetobacter genomosp. 3 isolate 21 by Etest method; summary of the method: as §2
# [15] = test system: Acinetobacter pittii; assay: Antibacterial activity against Acinetobacter genomosp. 3 isolate 195 by Etest method; summary of the method: as §2
# [16] = test system: Escherichia coli; assay: Antibacterial activity against Escherichia coli DH5alpha by Etest method
# Summary of the method: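 E. coli DH5α host strain, grown at 37°C in LB medium. MICs of β-lactams determined by Etest following the manufacturer's instructions.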
# [17] = test system: Acinetobacter pittii; assay: Antibacterial activity against Acinetobacter genomosp. 3 isolate 243 by Etest method; summary of the method: as §2
# [18] = test system: Acinetobacter pittii; assay: Antibacterial activity against Acinetobacter genomosp. 3 isolate 128 by Etest method; summary of the method: as §2
# [19] = test system: Escherichia coli; assay: Antibacterial activity against Escherichia coli DH5alpha carrying ampC gene of Acinetobacter genomosp. 3 isolate 195 by Etest method; summary of the method: as §1
# [20] = test system: Acinetobacter pittii; assay: Antibacterial activity against Acinetobacter genomosp. 3 isolate 14 by Etest method; summary of the method: as §2
# [21] = test system: Escherichia coli; assay: Antibacterial activity against Escherichia coli DH5alpha carrying ampC gene of Acinetobacter genomosp. 3 isolate 56 by Etest method; summary of the method: as §1
# [22] = test system: Escherichia coli; assay: Antibacterial activity against Escherichia coli DH5alpha carrying ampC gene of Acinetobacter genomosp. 3 isolate 65 by Etest method; summary of the method: as §1
# [23] = test system: Acinetobacter pittii; assay: Antibacterial activity against Acinetobacter genomosp. 3 isolate 52 by Etest method; summary of the method: as §2
# [24] = test system: Acinetobacter pittii; assay: Antibacterial activity against Acinetobacter genomosp. 3 isolate 69 by Etest method; summary of the method: as §2
SMILES,MIC [1],MIC [2],MIC [3],MIC [4],MIC [5],MIC [6],MIC [7],MIC [8],MIC [9],MIC [10],MIC [11],MIC [12],MIC [13],MIC [14],MIC [15],MIC [17],MIC [18],MIC [20],MIC [23],MIC [24],also measured
CO/N=C(\C(=O)N[C@@H]1C(=O)N2C(C(=O)[O-])=C(C[N+]3(C)CCCC3)CS[C@H]12)c1csc(N)n1,0.023 µg/mL,2 µg/mL,4 µg/mL,0.023 µg/mL,3 µg/mL,0.023 µg/mL,4 µg/mL,3 µg/mL,16 µg/mL,4 µg/mL,0.19 µg/mL,2 µg/mL,0.032 µg/mL,12 µg/mL,6 µg/mL,3 µg/mL,2 µg/mL,3 µg/mL,2 µg/mL,3 µg/mL,MIC [16]: 0.016 µg/mL; MIC [19]: 0.032 µg/mL; MIC [21]: 0.023 µg/mL; MIC [22]: 0.032 µg/mL
Cl.Cl.N=C(N)NCCC[C@H](NC(=O)[C@@H](N)Cc1ccccc1)C(=O)Nc1ccc2ccccc2c1 (H-Phe-Arg-βNA),,400 µg/mL,> 400 µg/mL,,400 µg/mL,,400 µg/mL,> 400 µg/mL,> 400 µg/mL,400 µg/mL,,> 400 µg/mL,,> 400 µg/mL,400 µg/mL,> 400 µg/mL,400 µg/mL,> 400 µg/mL,400 µg/mL,400 µg/mL,
CC1(C)S[C@@H]2[C@H](NC(=O)[C@H](N)c3ccccc3)C(=O)N2[C@H]1C(=O)O [AMPICILLIN],96 µg/mL,,> 256 µg/mL,128 µg/mL,> 256 µg/mL,64 µg/mL,,,,,96 µg/mL,,128 µg/mL,,,,,,,,MIC [16]: 3 µg/mL; MIC [19]: 96 µg/mL; MIC [21]: 96 µg/mL; MIC [22]: 32 µg/mL
N#CC(C#N)=NNc1cccc(Cl)c1 [CARBONYL CYANIDE M-CHLOROPHENYLHYDRAZONE],,> 400 µM,400 µM,,> 400 µM,,> 400 µM,> 400 µM,> 400 µM,> 400 µM,,> 400 µM,,> 400 µM,> 400 µM,400 µM,> 400 µM,400 µM,> 400 µM,> 400 µM,
CO/N=C(\C(=O)N[C@@H]1C(=O)N2C(C(=O)O)=C(COC(C)=O)CS[C@H]12)c1csc(N)n1 [CEFOTAXIME],0.38 µg/mL,16 µg/mL,16 µg/mL,0.75 µg/mL,16 µg/mL,0.38 µg/mL,24 µg/mL,12 µg/mL,12 µg/mL,16 µg/mL,0.125 µg/mL,4 µg/mL,0.75 µg/mL,24 µg/mL,24 µg/mL,16 µg/mL,12 µg/mL,24 µg/mL,12 µg/mL,16 µg/mL,MIC [16]: 0.064 µg/mL; MIC [19]: 0.75 µg/mL; MIC [21]: 0.38 µg/mL; MIC [22]: 25 µg/mL
CO[C@@]1(NC(=O)Cc2cccs2)C(=O)N2C(C(=O)O)=C(COC(N)=O)CS[C@@H]21 [CEFOXITIN],16 µg/mL,> 256 µg/mL,> 256 µg/mL,32 µg/mL,192 µg/mL,24 µg/mL,> 256 µg/mL,128 µg/mL,128 µg/mL,> 256 µg/mL,32 µg/mL,64 µg/mL,32 µg/mL,> 256 µg/mL,> 256 µg/mL,48 µg/mL,128 µg/mL,> 256 µg/mL,> 256 µg/mL,> 256 µg/mL,MIC [16]: 2 µg/mL; MIC [19]: 24 µg/mL; MIC [21]: 16 µg/mL; MIC [22]: 3 µg/mL
